{"source": "ChEMBL document CHEMBL1649560", "about": "“Beta-lactamase-mediated beta-lactam resistance in Campylobacter species: prevalence of Cj0299 (bla OXA-61) and evidence for a novel beta-Lactamase in C. jejuni” (2009)", "assay_type_in_all_cases": "functional", "key": {"Campylobacter coli [1]": {"test_system": "Campylobacter coli", "assay": "Antibacterial activity against Campylobacter coli by NCCLS agar doubling dilution method", "method_in_brief": "(§1)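 MICs by agar doubling dilution following the NCCLS (CLSI) Campylobacter Working Group procedure, applied to ampicillin- and amoxicillin-resistant isolates from UK chicken flocks (2000–2006). C. jejuni NCTC 11168 and C. coli NCTC 11366 served as control strains. Resistance was called at an ampicillin cutoff of 8 μg/ml. Other agents were judged against Enterobacteriaceae guidelines (BSAC, CLSI).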"}, "Campylobacter jejuni [2]": {"test_system": "Campylobacter jejuni", "assay": "Antibacterial activity against bla gene-negative and nitrocefin reaction-positive beta-lactamase harboring Campylobacter jejuni isolate P854 by NCCLS agar doubling dilution method", "method_in_brief": "(§2)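 MICs of β-lactams by agar doubling dilution following the NCCLS (CLSI) Campylobacter Working Group procedure, with C. jejuni NCTC 11168 and C. coli NCTC 11366 as controls. Isolates were from UK poultry flocks. β-Lactamase status was set by Cj0299 PCR (281-bp amplimer) and by a nitrocefin colour change of sonicated lysate within 5 min, or within 30 min on repeat.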"}, "Campylobacter coli [3]": {"test_system": "Campylobacter coli", "assay": "Antibacterial activity against bla gene-positive and nitrocefin reaction-positive beta-lactamase harboring Campylobacter coli isolate P321 by NCCLS agar doubling dilution method", "method_in_brief": "as §2"}, "Campylobacter jejuni [4]": {"test_system": "Campylobacter jejuni", "assay": "Antibacterial activity against bla gene-positive and nitrocefin reaction-positive beta-lactamase harboring Campylobacter jejuni isolate P1730 by NCCLS agar doubling dilution method", "method_in_brief": "(§3)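 MICs by agar doubling dilution per the NCCLS (now CLSI) Campylobacter Working Group method. Isolates came from UK chicken flocks (feces, ceca or farm environment), 2000–2006. C. jejuni NCTC 11168 and C. coli NCTC 11366 served as control strains. The ampicillin resistance cutoff was 8 μg/ml; BSAC/CLSI Enterobacteriaceae guidelines were used for other agents.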"}, "Campylobacter jejuni [5]": {"test_system": "Campylobacter jejuni", "assay": "Antibacterial activity against Campylobacter jejuni assessed as resistant isolates by NCCLS agar doubling dilution method", "method_in_brief": "(§4)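 MICs by agar doubling dilution following the NCCLS (CLSI) Campylobacter Working Group procedure, with C. jejuni NCTC 11168 and C. coli NCTC 11366 as controls. Isolates came from UK chicken flocks, 2000–2006. Isolates were designated resistant at an ampicillin cutoff of 8 μg/ml. Enterobacteriaceae guidelines (BSAC, CLSI) were used as reference for the other agents.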"}, "Campylobacter jejuni [6]": {"test_system": "Campylobacter jejuni", "assay": "Antibacterial activity against bla gene-positive and nitrocefin reaction-positive beta-lactamase harboring Campylobacter jejuni isolate P1093 by NCCLS agar doubling dilution method", "method_in_brief": "as §2"}, "Campylobacter jejuni [7]": {"test_system": "Campylobacter jejuni", "assay": "Antibacterial activity against Campylobacter jejuni isolate P1093 harboring blaOXA-61::cat gene by NCCLS agar doubling dilution method", "method_in_brief": "(§5)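 Agar doubling dilution MICs (NCCLS/CLSI Campylobacter Working Group method) against Cj0299-inactivated mutants. Mutants were made by transforming the C. jejuni isolate with pCI and selecting on Mueller-Hinton agar with 10 μg/ml chloramphenicol for 3–5 days. Chromosomal insertion was confirmed by PCR with Cj0299 and cat primers.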"}, "Campylobacter jejuni [8]": {"test_system": "Campylobacter jejuni", "assay": "Antibacterial activity against bla gene-positive and nitrocefin reaction-negative beta-lactamase harboring Campylobacter jejuni isolate P1698 by NCCLS agar doubling dilution method", "method_in_brief": "as §2"}, "Campylobacter jejuni [9]": {"test_system": "Campylobacter jejuni", "assay": "Antibacterial activity against bla gene-positive and nitrocefin reaction-positive beta-lactamase harboring Campylobacter jejuni isolate P1618 by NCCLS agar doubling dilution method", "method_in_brief": "as §2"}, "Campylobacter jejuni [10]": {"test_system": "Campylobacter jejuni", "assay": "Antibacterial activity against bla gene-positive and nitrocefin reaction-negative beta-lactamase harboring Campylobacter jejuni NCTC 11168 by NCCLS agar doubling dilution method", "method_in_brief": "as §2"}, "Campylobacter coli [11]": {"test_system": "Campylobacter coli", "assay": "Antibacterial activity against Campylobacter coli assessed as resistant isolates by NCCLS agar doubling dilution method", "method_in_brief": "as §4"}, "Campylobacter jejuni [12]": {"test_system": "Campylobacter jejuni", "assay": "Antibacterial activity against bla gene-positive and nitrocefin reaction-negative beta-lactamase harboring Campylobacter jejuni isolate P1699 by NCCLS agar doubling dilution method", "method_in_brief": "as §2"}, "Campylobacter jejuni [13]": {"test_system": "Campylobacter jejuni", "assay": "Antibacterial activity against bla gene-negative and nitrocefin reaction-negative beta-lactamase harboring Campylobacter jejuni isolate P835 by NCCLS agar doubling dilution method", "method_in_brief": "as §2"}, "Campylobacter jejuni [14]": {"test_system": "Campylobacter jejuni", "assay": "Antibacterial activity against Campylobacter jejuni isolate P338 harboring blaOXA-61::cat gene by NCCLS agar doubling dilution method", "method_in_brief": "as §5"}, "Campylobacter jejuni [15]": {"test_system": "Campylobacter jejuni", "assay": "Antibacterial activity against bla gene-positive and nitrocefin reaction-positive beta-lactamase harboring Campylobacter jejuni isolate P338 by NCCLS agar doubling dilution method", "method_in_brief": "as §3"}, "Campylobacter coli [16]": {"test_system": "Campylobacter coli", "assay": "Antibacterial activity against bla gene-positive and nitrocefin reaction-positive beta-lactamase harboring Campylobacter coli isolate P1826 by NCCLS agar doubling dilution method", "method_in_brief": "as §2"}, "Campylobacter jejuni [17]": {"test_system": "Campylobacter jejuni", "assay": "Antibacterial activity against Campylobacter jejuni isolate P270 harboring blaOXA-61::cat gene by NCCLS agar doubling dilution method"}, "Campylobacter jejuni [18]": {"test_system": "Campylobacter jejuni", "assay": "Antibacterial activity against Campylobacter jejuni by NCCLS agar doubling dilution method", "method_in_brief": "as §1"}, "Campylobacter jejuni [19]": {"test_system": "Campylobacter jejuni", "assay": "Antibacterial activity against bla gene-negative and nitrocefin reaction-positive beta-lactamase harboring Campylobacter jejuni isolate P843 by NCCLS agar doubling dilution method", "method_in_brief": "as §2"}, "Campylobacter jejuni [20]": {"test_system": "Campylobacter jejuni", "assay": "Antibacterial activity against bla gene-negative and nitrocefin reaction-negative beta-lactamase harboring Campylobacter jejuni isolate P1962 by NCCLS agar doubling dilution method", "method_in_brief": "as §2"}, "Campylobacter jejuni [21]": {"test_system": "Campylobacter jejuni", "assay": "Antibacterial activity against bla gene-positive and nitrocefin reaction-positive beta-lactamase harboring Campylobacter jejuni isolate P316 by NCCLS agar doubling dilution method", "method_in_brief": "as §3"}, "Campylobacter jejuni [22]": {"test_system": "Campylobacter jejuni", "assay": "Antibacterial activity against bla gene-positive and nitrocefin reaction-positive beta-lactamase harboring Campylobacter jejuni isolate P1650 by NCCLS agar doubling dilution method", "method_in_brief": "as §2"}, "Campylobacter jejuni [23]": {"test_system": "Campylobacter jejuni", "assay": "Antibacterial activity against bla gene-positive and nitrocefin reaction-positive beta-lactamase harboring Campylobacter jejuni isolate P285 by NCCLS agar doubling dilution method", "method_in_brief": "as §3"}, "Campylobacter jejuni [24]": {"test_system": "Campylobacter jejuni", "assay": "Antibacterial activity against bla gene-positive and nitrocefin reaction-positive beta-lactamase harboring Campylobacter jejuni isolate P790 by NCCLS agar doubling dilution method", "method_in_brief": "as §3"}, "Campylobacter jejuni [25]": {"test_system": "Campylobacter jejuni", "assay": "Antibacterial activity against bla gene-negative and nitrocefin reaction-negative beta-lactamase harboring Campylobacter jejuni isolate P850 by NCCLS agar doubling dilution method", "method_in_brief": "as §2"}, "Campylobacter jejuni [26]": {"test_system": "Campylobacter jejuni", "assay": "Antibacterial activity against bla gene-positive and nitrocefin reaction-positive beta-lactamase harboring Campylobacter jejuni isolate P286 by NCCLS agar doubling dilution method", "method_in_brief": "as §3"}, "Campylobacter jejuni [27]": {"test_system": "Campylobacter jejuni", "assay": "Antibacterial activity against bla gene-positive and nitrocefin reaction-positive beta-lactamase harboring Campylobacter jejuni isolate P305 by NCCLS agar doubling dilution method", "method_in_brief": "as §3"}, "Campylobacter coli [28]": {"test_system": "Campylobacter coli", "assay": "Antibacterial activity against bla-positive and beta-lactamase-weakly positive Campylobacter coli isolate P1627 by NCCLS agar doubling dilution method", "method_in_brief": "as §3"}}}
{"smiles": "CC1(C)S[C@@H]2[C@H](NC(=O)[C@H](N)c3ccccc3)C(=O)N2[C@H]1C(=O)O", "note": "[AMPICILLIN]", "values": [{"measurement": "MIC50", "setting": "Campylobacter coli [1]", "result": 64, "unit": "µg/mL"}, {"measurement": "MIC90", "setting": "Campylobacter coli [1]", "result": 128, "unit": "µg/mL"}, {"measurement": "MIC", "setting": "Campylobacter jejuni [2]", "result": 128, "unit": "µg/mL"}, {"measurement": "MIC", "setting": "Campylobacter coli [3]", "result": 128, "unit": "µg/mL"}, {"measurement": "MIC", "setting": "Campylobacter jejuni [4]", "result": 64, "unit": "µg/mL"}, {"measurement": "Activity", "setting": "Campylobacter jejuni [5]", "result": 47.5, "unit": "%"}, {"measurement": "MIC", "setting": "Campylobacter jejuni [6]", "result": 128, "unit": "µg/mL"}, {"measurement": "MIC", "setting": "Campylobacter jejuni [7]", "result": 2, "unit": "µg/mL"}, {"measurement": "MIC", "setting": "Campylobacter jejuni [8]", "result": 128, "unit": "µg/mL"}, {"measurement": "MIC", "setting": "Campylobacter jejuni [9]", "result": 64, "unit": "µg/mL"}, {"measurement": "MIC", "setting": "Campylobacter jejuni [10]", "result": 4, "unit": "µg/mL"}, {"measurement": "Activity", "setting": "Campylobacter coli [11]", "result": 67.4, "unit": "%"}, {"measurement": "MIC", "setting": "Campylobacter jejuni [12]", "result": 64, "unit": "µg/mL"}, {"measurement": "MIC", "setting": "Campylobacter jejuni [13]", "result": 2, "unit": "µg/mL"}, {"measurement": "MIC", "setting": "Campylobacter jejuni [14]", "result": 2, "unit": "µg/mL"}, {"measurement": "MIC", "setting": "Campylobacter jejuni [15]", "result": 64, "unit": "µg/mL"}, {"measurement": "MIC", "setting": "Campylobacter coli [16]", "result": 128, "unit": "µg/mL"}, {"measurement": "MIC", "setting": "Campylobacter jejuni [17]", "result": 0.5, "unit": "µg/mL"}, {"measurement": "MIC50", "setting": "Campylobacter jejuni [18]", "result": 64, "unit": "µg/mL"}, {"measurement": "MIC90", "setting": "Campylobacter jejuni [18]", "result": 128, "unit": "µg/mL"}, {"measurement": "MIC", "setting": "Campylobacter jejuni [19]", "result": 32, "unit": "µg/mL"}, {"measurement": "MIC", "setting": "Campylobacter jejuni [20]", "result": 2, "unit": "µg/mL"}, {"measurement": "MIC", "setting": "Campylobacter jejuni [21]", "result": 64, "unit": "µg/mL"}, {"measurement": "MIC", "setting": "Campylobacter jejuni [22]", "result": 64, "unit": "µg/mL"}, {"measurement": "MIC", "setting": "Campylobacter jejuni [23]", "result": 64, "unit": "µg/mL"}, {"measurement": "MIC", "setting": "Campylobacter jejuni [24]", "result": 64, "unit": "µg/mL"}, {"measurement": "MIC", "setting": "Campylobacter jejuni [25]", "result": 32, "unit": "µg/mL"}, {"measurement": "MIC", "setting": "Campylobacter jejuni [26]", "result": 64, "unit": "µg/mL"}, {"measurement": "MIC", "setting": "Campylobacter jejuni [27]", "result": 64, "unit": "µg/mL"}, {"measurement": "MIC", "setting": "Campylobacter coli [28]", "result": 32, "unit": "µg/mL"}]}
